Screens from PubChem BioAssay.
HDAC3 inhib = blocks human histone deacetylase 3. O15379. recombinant HDAC3, fluorogenic peptide/trypsin coupled, fluorescence. inhibition, % at 8.3 µM. 0.15% of 320,000 active; in the data active = inhibition above about 26%, passing the limit was not always enough
Efflux pump inh = blocks antifungal efflux pumps in multiplex yeast assay | AID 485275 | inhibition, % at 10 µM | S. cerevisiae Candida pump triplex, Nile Red efflux | 0.44% of 330,000 active;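 active = plate passing quality check with inhibition over a set limit, or well fluorescence over plate mean plus 4 SD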;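 also: Nile Red retained in pooled yeast measured as flow cytometry median fluorescence; 0% = buffer negative control and 100% = Enniatin B positive control; higher means more Nile Red kept so more efflux inhibition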
CR mimetic SO = caloric restriction mimetics inhibiting age-related superoxide in yeast | S. cerevisiae aged cells, superoxide DHE fluorescence; active compounds read low | superoxide response (% of plate mean), % at 10 µM | 0.18% of 330,000 active | AID 2690;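 active = superoxide response under a set limit, about three screen SD below normal, cut at about 65% in these data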;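 also: yeast aged for seven days with compound at 30 °C before DHE staining; 100% = average MFI of all compound-treated wells on the plate with controls excluded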
IDE cell activ = IDE (human) activation, cell-based. P14735. HEK cells, FAbeta-B cleavage, fluorescence polarization; 0% vehicle, 100% cell-free pure enzyme wells. activation, % at 5.96 µM. 0.073% of 340,000 active. AID 493087;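 active = activation above the mean of all tested compounds plus 3 SD, set per screening campaign, cut at about 17% in these data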
Target sequence (P14735 whole entry, looked up): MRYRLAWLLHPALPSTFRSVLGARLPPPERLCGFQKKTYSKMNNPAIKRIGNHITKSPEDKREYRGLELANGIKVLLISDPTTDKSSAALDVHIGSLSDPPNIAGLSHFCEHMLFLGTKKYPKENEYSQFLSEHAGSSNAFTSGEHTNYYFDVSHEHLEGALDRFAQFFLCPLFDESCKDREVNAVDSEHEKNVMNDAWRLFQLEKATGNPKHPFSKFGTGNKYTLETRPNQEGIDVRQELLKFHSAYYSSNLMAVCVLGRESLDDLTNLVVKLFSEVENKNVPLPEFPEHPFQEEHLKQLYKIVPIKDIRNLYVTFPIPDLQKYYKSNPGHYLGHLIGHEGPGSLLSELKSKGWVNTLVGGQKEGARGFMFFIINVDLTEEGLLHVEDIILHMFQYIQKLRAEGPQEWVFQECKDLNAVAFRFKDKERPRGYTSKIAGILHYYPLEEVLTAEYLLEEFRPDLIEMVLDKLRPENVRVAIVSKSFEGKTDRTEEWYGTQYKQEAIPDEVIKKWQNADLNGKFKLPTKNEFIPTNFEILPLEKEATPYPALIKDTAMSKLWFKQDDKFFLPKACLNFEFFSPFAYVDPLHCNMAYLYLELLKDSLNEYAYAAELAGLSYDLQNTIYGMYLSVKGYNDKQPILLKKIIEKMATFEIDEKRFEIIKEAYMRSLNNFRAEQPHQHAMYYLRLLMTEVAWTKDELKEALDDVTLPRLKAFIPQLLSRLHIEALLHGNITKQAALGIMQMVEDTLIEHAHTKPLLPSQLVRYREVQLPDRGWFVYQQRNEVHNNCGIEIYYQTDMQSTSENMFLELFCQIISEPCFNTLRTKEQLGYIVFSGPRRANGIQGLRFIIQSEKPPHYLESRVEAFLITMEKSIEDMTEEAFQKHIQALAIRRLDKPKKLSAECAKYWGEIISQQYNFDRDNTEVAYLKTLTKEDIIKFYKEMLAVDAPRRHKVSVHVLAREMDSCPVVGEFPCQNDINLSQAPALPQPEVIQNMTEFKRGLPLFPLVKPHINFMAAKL
TbMetRS inhib = Trypanosoma brucei MetRS inhibition. purified T. brucei MetRS, ATP depletion, Kinase-Glo luminescence. 0.4% of 360,000 active. inhibition, % at 11.9 µM. AID 624268;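 active = inhibition above a per-plate cutoff of the control wells' mean inhibition plus 3 SD, cut at about 5.5% in these data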;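 also: 0% = DMSO wells median and 100% = median of wells with control inhibitor compound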
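Material: parasite MetRS enzyme / Replication: singlicate, one well per compound / Signal: luminescence of leftover ATP / Schedule: 2 h aminoacylation at 25 °C after 15 min preincubation / Medium: HEPES-MgCl2-KCl buffer plus DTT, spermine, BSA, pyrophosphatase / Doses: 11.9 µM single point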
IDE cell inh = inhibits human insulin-degrading enzyme in HEK cells; inhibition, % at 5.59 µM; 0.41% of 320,000 active; FAbetaB cleavage, fluorescence polarization; AID 434962;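 active = percent inhibition above the average of all tested compounds plus 3 SD, set per screening campaign, cut at about 16% in these data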;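 also: IDE supplied by intact live HEK cells; FP after avidin binding of uncleaved biotin substrate so inhibition keeps polarization high; 0% = DMSO wells and 100% = 60 µM reference IDE inhibitor Ii1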
Cmpd fluor yeast = flagged as fluorescent in efflux inhibitor counter-screen; shares compounds with Efflux pump inh; fluorescence ratio to DMSO, % at 10 µM; 4% of 1,700 active; S. cerevisiae AD/pABC3, compound fluorescence, flow cytometry;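 active = fluorescence ratio to DMSO above its plate's cutoff, the plate mean ratio plus 5 SD, cut at about 210% in these data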;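 also: unstained yeast with no Nile Red so the signal is compound autofluorescence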
CaMdr1 efflux inh = inhibitors of Candida albicans Mdr1 efflux pump; 1% of 1,700 active; shares compounds with Efflux pump inh; inhibition, % at 10 µM; S. cerevisiae AD/CaMDR1, Nile Red efflux, flow cytometry; in the data active = inhibition above about 26%;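 also: 0% = DMSO vehicle and 100% = reference inhibitor; higher means more Nile Red retained so more efflux inhibition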
CaCdr2 efflux inh = blocks the Candida albicans Cdr2 efflux pump in yeast | shares compounds with Efflux pump inh | S. cerevisiae AD/CaCDR2, Nile Red retention, flow cytometry | Nile Red retention ratio vs DMSO, % at 10 µM | 4% of 1,700 active | AID 588520; in the data active = Nile Red retention ratio vs DMSO above about 190%;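 also: higher ratio means more blocking of Cdr2 efflux of the dye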
CaCdr1 efflux inh = Candida Cdr1 efflux pump inhibition; shares compounds with Efflux pump inh; S. cerevisiae AD/CaCDR1, Nile Red efflux, flow cytometry; inhibition, % at 10 µM; 1% of 1,700 active; AID 588522;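 active = inhibition above the screen-wide mean plus twice its standard deviation, cut at about 32% in these data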
An asterisk follows results filed as active; . = no result shown. In the library only some 1.4% were active in any assay of this set; here they are far more common.

SMILES	HDAC3 inhib	Efflux pump inh	CR mimetic SO	IDE cell activ	TbMetRS inhib	IDE cell inh	Cmpd fluor yeast	CaMdr1 efflux inh	CaCdr2 efflux inh	CaCdr1 efflux inh
CC(=O)Nc1ccc(NC(=S)NC(=O)/C=C/c2ccco2)cc1	0	0	110	-4	0	0	.	.	.	.
COc1ccc(C(=O)Nc2ccc(C(=O)NCCc3ccc(OC)c(OC)c3)cc2)cc1	.	0	96	4	-1	3	.	.	.	.
CCOc1ccc(-c2c(C(=O)N/N=C/c3ccc(O)cc3)nnn2-c2nonc2N)cc1	.	0	98	7	0	0	98	0	101	0
Cc1csc(-c2nc3ccccc3n2C(C(=O)NC(C)(C)C)c2ccccc2)c1 (stereo unspecified)	.	.	.	.	0	.	.	.	.	.
COCCCn1c(=S)[nH]c2ccc(N3CCOCC3)cc2c1=O	-1	1.4*	102	-2	0	2	120	0	117	0
CCC(Sc1nncn1C)C(=O)Nc1ccccc1OC (stereo unspecified)	2	0.5*	101	8	0	5	106	0	96	0
CC1CCC(NC(=O)CN2C(=O)C3CC=CCC3C2=O)CC1 (stereo unspecified)	1	0	93	2	0	-2	.	.	.	.
N#CCCn1cc(C=C(C#N)C#N)c(-c2ccc(Cl)cc2)n1	-3	0	98	.	-1	-2	.	.	.	.
O=C(CNC(=O)c1cccc(Br)c1)N/N=C/c1cn[nH]c1-c1ccccc1	0	0	100	-18	0	13	.	.	.	.
CCCc1c(C(=O)N/N=C/c2c[nH]c3ccccc23)nnn1-c1nonc1N	.	.	.	.	0	.	.	.	.	.
CC/C(O)=C(\C#N)c1nnc2n1CCCCC2	-1	6.7*	111	-7	0	0	106	0	95	0
O=C(NCc1ccc(Cl)cc1)N1CCc2ccccc2C1	0	1.3*	106	4	1	4	106	0	108	0
COc1ccc(Cl)cc1NC(=O)CN1CCC(NC(=O)C2CC2)CC1	-4	0	113	5	-1	-1	.	.	.	.
CCOc1ccccc1NC(=O)COC(=O)/C=C/c1cccs1	0	0	122	2	0	-1	.	.	.	.
COc1cc(CNCc2ccncc2)cc(OC)c1OC	-3	0	98	-4	0	5	.	.	.	.
O=C(Oc1c(-c2ccccc2)c(=O)n2c3c(cccc13)CC2)c1ccco1	-1	0	102	.	-1	4	97	0	106	0
Cc1c2ccncc2cc2c1[nH]c1ccccc12	.	.	.	-6	0	.	94	0	116	0
COc1ccc(CNC(=O)C2(C)Cc3c(-c4ccc(N(C)C)cc4)ccnc3O2)cc1OC (stereo unspecified)	.	.	.	.	0	.	.	.	.	.
CCCCC1C2=C(CCCC2=O)OC2=C1C(=O)CCC2	-1	7.6*	104	-1	0	0	94	0	91	0
CN(Cc1ccccc1)C(=O)c1ccc(NC(=O)Cc2cccc(NC(=O)C3CCCN(C(=O)C4CCC4)C3)c2)cc1 (stereo unspecified)	4	0	83	3	0	1	.	.	.	.
